Screens as filed in PubChem.
Tn7 DDE FP = DD(E)-Tn7 binding inhibition, primary FP screen; actives 0.13% (n = 370,000); FP displacement of FITC-Tn7 peptide from fibrin DD(E); 0% = median of compound wells per plate; AID 720508; inhibition, % at 8.3 µM; P02675;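 active = inhibition above the mean of compounds falling within the control limits plus 3 SD of them, cut at about 14% in these data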;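 note: 0% = plate median of compound wells and 100% = 10 µM Aha-Tn7 peptide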
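Assay system: human fibrin DD(E). Input: DD(E) 2 µM final. Medium: Tris buffer with calcium and detergent, pH 7.8. Compound dosing: single point at 8.3 µM. Timing: 10 min plus 3 h, room temperature. Technique: fluorescence polarization of the labelled Tn7 tracer. Read-out: percent inhibition. Replicates: singlicate testing.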
ADAM10 inh = ADAM10 inhibition, QFRET primary screen | recombinant ADAM10, EDANS/DABCYL FRET peptide cleavage, 3 h | O14672 | inhibition, % at 7 µM | actives 0.62% (n = 370,000);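 active = inhibition above a per-campaign cutoff equal to the mean of compounds falling between control-based bounds plus 3 SD, cut at about 20% in these data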;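 note: 0% = DMSO wells while the 100% control is not disclosed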
MT1-MMP act inh = blocks activation of human MT1-MMP | P50281 | HT1080 RFP-PRO-GFP cells, GFP/RFP ratio fluorescence, overnight; percent of plate control window, DMSO zero | GFP/RFP ratio change, % at 20 µM | actives 0.061% (n = 360,000) | AID 651647;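 active = GFP/RFP ratio change of at least 30% with cell ATP level not reduced by more than half and red fluorescence within 50% of control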
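Assay system – RFP-PRO-GFP reporter HT1080 cells · Compound dosing – single dose of 20 µM compound, 1% DMSO final · Incubation – overnight compound exposure at 37 °C · Measure – GFP/RFP fluorescence ratio · Benchmarks – DMSO wells and RFP-L50D-GFP cells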
ADAM17 inh = ADAM17 inhibition, QFRET primary screen; actives 0.83% (n = 370,000); AID 720648; inhibition, % at 6.95 µM; recombinant ADAM17, EDANS/DABCYL FRET peptide cleavage;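 active = inhibition above the mean of compounds lying between control limits plus 3 SD, set per campaign, cut at about 8.5% in these data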;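 note: 0% = DMSO-only wells as the low control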
Target sequence (P78536 215-824 limits assumed): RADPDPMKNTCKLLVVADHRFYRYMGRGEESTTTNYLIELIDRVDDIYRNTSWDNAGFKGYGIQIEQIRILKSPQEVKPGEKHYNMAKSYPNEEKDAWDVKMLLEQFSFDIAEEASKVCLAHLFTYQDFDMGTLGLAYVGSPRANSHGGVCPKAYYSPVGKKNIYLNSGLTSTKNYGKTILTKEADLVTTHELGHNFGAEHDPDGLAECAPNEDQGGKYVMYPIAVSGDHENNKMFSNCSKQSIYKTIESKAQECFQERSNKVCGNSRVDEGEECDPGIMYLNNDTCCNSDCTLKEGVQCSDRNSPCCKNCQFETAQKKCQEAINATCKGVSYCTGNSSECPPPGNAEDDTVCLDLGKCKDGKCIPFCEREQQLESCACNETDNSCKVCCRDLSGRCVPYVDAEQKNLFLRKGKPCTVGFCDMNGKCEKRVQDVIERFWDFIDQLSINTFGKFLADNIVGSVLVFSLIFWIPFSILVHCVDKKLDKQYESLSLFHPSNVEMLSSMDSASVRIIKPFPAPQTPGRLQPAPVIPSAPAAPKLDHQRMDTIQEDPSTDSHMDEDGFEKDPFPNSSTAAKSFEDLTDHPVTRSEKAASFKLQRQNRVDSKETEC
Tn6 DDE FP = disrupts Tn6 cyclic peptide binding to fibrin D-Dimer-E complex. P02675. Fibrin DD(E) TRITC-Tn6 fluorescence polarization displacement. inhibition, % at 8.3 µM. actives 0.21% (n = 370,000). AID 720509;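 active = inhibition above a per-campaign cutoff: mean of compounds within control limits plus 3 SD, cut at about 15% in these data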;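 note: 0% = median of all compound wells on the plate and 100% = blocking peptide control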
ADAM10 counter = ADAM10 inhibition, counter-screen for ADAM17 exosite hits | recombinant ADAM10, EDANS/DABCYL FRET peptide cleavage, 3 h | shares compounds with ADAM17 inh | AID 743256 | inhibition, % at 6.95 µM | actives 47% (n = 2,900);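 active = mean inhibition over the triplicate runs exceeds the activity threshold set in the earlier primary screen, cut at about 20% in these data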;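 note: 0% = DMSO wells and 100% = marimastat wells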
ADAM17 confirm = human ADAM17 inhibition, confirmation; shares compounds with ADAM17 inh; recombinant ADAM17, EDANS/DABCYL QFRET peptide cleavage; inhibition, % at 6.95 µM; actives 65% (n = 2,900); AID 743257;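 active = mean inhibition across replicates above the hit cutoff set in the primary screen, cut at about 8.5% in these data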;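 note: 0% = DMSO wells and 100% = marimastat wells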
The depositor's hits bear a star. Only some compounds are listed: those with a hit (about 1.6% of all), similar ones and a draw of the others.

Screening Cc1ccccc1CN[C@@H]1CC[C@@]23CCCN2C(=O)CCC[C@H]3C1 returned Tn7 DDE FP -1, ADAM10 inh -11, ADAM17 inh -2 and Tn6 DDE FP -6.
COC(=O)c1ccc(NC(=S)NCCc2ccccc2)cc1 was read as Tn7 DDE FP 3, ADAM10 inh 0, MT1-MMP act inh 12, ADAM17 inh 5 and Tn6 DDE FP -1.
`O=C(Nc1ccc(N2CCCC2)cc1)c1cccc(F)c1` gave Tn7 DDE FP -3, ADAM10 inh 8, MT1-MMP act inh -3, ADAM17 inh 18*, Tn6 DDE FP -2, ADAM10 counter -3 and ADAM17 confirm 4.
Screening Cc1ccc(NC(=O)c2cc([N+](=O)[O-])ccc2NCc2cccnc2)cc1 returned Tn7 DDE FP -6, ADAM10 inh 12, MT1-MMP act inh -7, ADAM17 inh 9.2*, Tn6 DDE FP -9, ADAM10 counter 15 and ADAM17 confirm 9.
For CCOC(=O)C1=C(O)/C(=C/c2ccc(-c3ccccc3C(=O)O)o2)SC1=Nc1ccc(OC)cc1 the results were Tn7 DDE FP -4, ADAM10 inh 11, MT1-MMP act inh -27, ADAM17 inh 9.5*, Tn6 DDE FP -1, ADAM10 counter 9 and ADAM17 confirm 8.8*.
`O=C(CCNC(=O)c1ccc([N+](=O)[O-])cc1)NCCC1=CCCCC1` gave Tn7 DDE FP 1, ADAM10 inh -4, MT1-MMP act inh 5, ADAM17 inh -7 and Tn6 DDE FP -7.
Screening CC(=O)Nc1ccc(-c2ccnc3c2CC(C)(C(=O)Nc2ccccc2)O3)cc1 (configuration not stated) returned Tn7 DDE FP 0, ADAM10 inh -6, MT1-MMP act inh 0, ADAM17 inh -1 and Tn6 DDE FP -6.
`C=CCN1C(c2ccccc2)=CS/C1=C(/C#N)c1nnc(N2CCOCC2)n1-c1ccccc1` gave Tn7 DDE FP 7, ADAM10 inh -1, MT1-MMP act inh -2, ADAM17 inh -3 and Tn6 DDE FP 7.
Screening O=C(Nc1ccc(N2CCN(C(=O)c3cccs3)CC2)c(Cl)c1)c1ccco1 returned Tn7 DDE FP 3, ADAM10 inh 3, MT1-MMP act inh -2, ADAM17 inh 9.0*, Tn6 DDE FP -5, ADAM10 counter 5 and ADAM17 confirm 9.
For Cc1ccc(Nc2ncnc3sc(C)c(C)c23)cc1C the results were Tn7 DDE FP -4, ADAM10 inh 7, MT1-MMP act inh -5, ADAM17 inh 9.1*, Tn6 DDE FP 6, ADAM10 counter 3 and ADAM17 confirm 6.
For CCC(=O)N1CCc2cc(Br)cc(S(=O)(=O)N(C)c3ccc(OC)cc3OC)c21 the results were Tn7 DDE FP 8, ADAM10 inh 16, MT1-MMP act inh 1, ADAM17 inh 10*, Tn6 DDE FP 0, ADAM10 counter 7 and ADAM17 confirm 0.
For CC(C)Nc1nc(Cl)nc(NNC(=O)C(C)Oc2ccccc2)n1 (configuration not stated) the results were Tn7 DDE FP 0, ADAM10 inh 5, MT1-MMP act inh 12, ADAM17 inh 9.0*, Tn6 DDE FP 7, ADAM10 counter -2 and ADAM17 confirm -2.
For CCOC(=O)c1ccc(-n2c(O)c(/C=N/NC(=O)C3COc4ccccc4O3)c3ccccc3c2=O)cc1 (configuration not stated) the results were Tn7 DDE FP -1, ADAM10 inh 5, MT1-MMP act inh -9, ADAM17 inh 10*, Tn6 DDE FP -2, ADAM10 counter -31 and ADAM17 confirm 5.
For NNc1nnc2c3cc(F)ccc3n(CCc3ccccc3)c2n1 the results were Tn7 DDE FP -8, ADAM10 inh 11, MT1-MMP act inh 7, ADAM17 inh 12*, Tn6 DDE FP 0, ADAM10 counter -5 and ADAM17 confirm 1.
